From ChEMBL document CHEMBL1155416, “Ethacrynic acid analogues lacking the alpha,beta-unsaturated carbonyl unit--potential anti-metastatic drugs” (2010)
Active and inactive are the calls of the source. The calls are words filed in the database; no cut-off is given here.

Test system: not listed separately
Assay: Cytotoxicity against human MCF7/AZ cells assessed as reduction of cell viability after 24 hrs by MTT assay
Assay type: functional
Summary of the method: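 MCF-7/AZ cells were seeded at 1.5 × 10^4 cells/well in medium with 5% FBS and penicillin/streptomycin, then grown 24 h at 37 C under 5% CO2. They were exposed 24 h to eight concentrations (1, 5, 10, 20, 40, 60, 80, 100 μM). Part of the medium was removed before adding MTT, and OD was read. Mean OD came from three independent experiments. OD80/IC20 (20% viability loss) was read from the graphs.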

Structure (SMILES)	IC20 [µM]
CCC(=O)c1ccc(OCC(=O)O)cc1C	10
C=C(CC)C(=O)c1ccc(OCC(=O)O)c(Cl)c1Cl [ETHACRYNIC ACID]	> 100
CCC(=O)c1ccc(OCC(=O)O)cc1	25
CCC(=O)c1ccc(OCC(=O)O)c(OC)c1	> 100
CCC(=O)c1ccc(OCC(=O)O)c(C)c1	20
CCC(=O)c1cc(OC)c(OCC(=O)O)c(OC)c1	> 100
CCC(=O)c1ccc(OCC(=O)O)cc1OC	> 100

Test system: not listed separately
Assay: (§1) Antimigration against human MCF7/AZ cells at 10 to 25 uM after 24 hrs by wound healing assay
Assay type: functional
Summary of the method: (§2)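 Confluent MCF-7/AZ monolayers were washed twice with PBS and scratched to leave a gap of about 1500 μm, then imaged. Medium with or without compound was added, at concentrations chosen from the 24 h MTT assay. After 24 h of migration the wound was imaged again and compared with the first image. Migration was expressed as migratory velocity (μm/h).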

Structure (SMILES)	inhibition (INH) [%]
CCC(=O)c1ccc(OCC(=O)O)c(OC)c1	38
CCC(=O)c1cc(OC)c(OCC(=O)O)c(OC)c1	52
CCC(=O)c1ccc(OCC(=O)O)cc1OC	29

Test system: MCF7/AZ
Assay: as §1
Assay type: functional
Summary of the method: as §2

Structure (SMILES)	inhibition
CCC(=O)c1ccc(OCC(=O)O)cc1C	inactive
C=C(CC)C(=O)c1ccc(OCC(=O)O)c(Cl)c1Cl [ETHACRYNIC ACID]	inactive
CCC(=O)c1ccc(OCC(=O)O)cc1	inactive
CCC(=O)c1ccc(OCC(=O)O)c(C)c1	inactive
